Where two headings read alike, the source gives them in different places.
What was measured:
[1] = test system: six human cancer cell lines (HeLa, A549, HL-60, Jurkat, MCF-7, HT-29); test: Antiproliferative activity over the panel of six human cancer cell lines; type: cell-based; conditions: all cell lines
A549 cells [2] = conditions: read-out: IC50 A549 (Table 3); parental line; ref 13c; cited from earlier work
A549-T12 cells = conditions: ref 13c, cited from earlier work
CEM cells = conditions: read-out: IC50 CEM; parental line; ref 13c; cited from earlier work
CEM^Vbl100 cells = conditions: ref 13c, cited from earlier work
[3] = test system: colon 26 murine tumor cell line; conditions: read-out: cytotoxicity IC50, colon 26; ref 9a; cited from earlier work
MCF-7 cells = test: Antiproliferative MTT assay, MCF-7; type: cell-based; conditions: Homo sapiens, MCF7, 72 h, read-out: IC50 MCF-7
HeLa cells [4] = test: Antiproliferative MTT assay, HeLa; type: cell-based; conditions: Homo sapiens, 72 h, read-out: IC50 HeLa
Jurkat cells = test: Antiproliferative MTT assay, Jurkat; type: cell-based; conditions: Homo sapiens, 72 h, read-out: IC50 Jurkat
Method in brief: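 Cells (8 × 10^3 per well in complete medium) settled 18 h at 37 °C, 5% CO2, then medium replaced with fresh medium holding test compound at a range of concentrations (10 mM DMSO stocks; final DMSO ≤0.25%) for 72 h at 37 °C. Viability read by MTT.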

HL-60 cells = test: Antiproliferative MTT assay, HL-60; type: cell-based; conditions: Homo sapiens, HL-60, 72 h, read-out: IC50 HL-60
A549 cells [5] = test: Antiproliferative MTT assay, A549; type: cell-based; conditions: Homo sapiens, A549, 72 h, read-out: IC50 A549
HeLa cells [6] = test: Mitochondrial ROS production; type: cell-based, human; conditions: HE and H2-DCFDA, 24 or 48 h, vs control cells
Method in brief: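 HeLa cells were cultured in DMEM with 10% FBS and antibiotics and exposed to test compound for 24 or 48 h, with final DMSO ≤0.25%. Cells were then stained with hydroethidine or H2-DCFDA, and ROS were measured by flow cytometry. Data are mean ± SEM of three independent experiments.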

[7] = Body weight of treated xenograft mice; type: in vivo, BALB/c-nu nude mice; conditions: 100 mg/kg intraperitoneally, 3 doses; whole treatment period
Method in brief: (§1)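 Female BALB/c-nu nude mice, 4 weeks old (15−18 g), kept pathogen-free. HT-29 cells at 1 × 10^7 cells/mL in serum-free RPMI 1640 were injected (0.2 mL) subcutaneously in the back. At ~300 mm3, 18 mice were randomised to vehicle or treatment groups (six per group). Test compound was given in DMSO i.p. at 0.01 mL/g (100 mg/kg) on days 0, 2 and 4. Tumour size (caliper, V = LW²/2) and body weight were recorded at each time point. Results are mean ± SEM; two-sided Student's t test.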

Bax = test: Western blot, Bax in HeLa cells; type: cell-based, human
Method in brief: (§2)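 HeLa cells were treated with test compound (DMSO ≤0.25%) for the indicated times, then washed twice in ice-cold PBS. They were lysed on ice for 30 min and spun at 15000g, 4 °C, 10 min; protein was measured by BCA. 20 μg was run on 7.5–15% SDS-PAGE and transferred to PVDF. Membranes were blocked overnight at 4 °C, then probed 2 h at room temperature with primary antibodies (total caspase-3, cleaved caspase-9, cyclin B, Bcl-2, Bax, XIAP). Peroxidase secondary was applied for 60 min, with ECL detection and β-actin reprobe as the loading control.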

caspase-3 = test: Western blot, caspase-3 in HeLa cells; type: cell-based, human; conditions: 24 or 48 h
Method in brief: as §2

Bcl-2 = test: Western blot, Bcl-2 in HeLa cells; type: cell-based, human; conditions: after 48 h
Method in brief: as §2

HeLa cells [8] = test: Mitochondrial membrane potential; type: cell-based, human; conditions: JC-1, 24 or 48 h
Method in brief: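 HeLa cells in DMEM with 10% FBS were incubated 24 or 48 h with test compound (final DMSO ≤0.25%), then stained with the cationic dye JC-1 and analysed by flow cytometry. Polarized mitochondria give red aggregate emission (590 nm); depolarized ones give monomer emission (530 nm). Data are mean ± SEM of three independent experiments.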

XIAP = test: Western blot, XIAP in HeLa cells; type: cell-based, human; conditions: 24 or 48 h
Method in brief: as §2

bovine brain tubulin = bovine brain tubulin (Bos taurus, UniProt P81947+Q6B856); test: Inhibition of tubulin polymerization; type: biochemical; conditions: tubulin assembly assay
Chain of bovine brain tubulin (P81947 whole entry): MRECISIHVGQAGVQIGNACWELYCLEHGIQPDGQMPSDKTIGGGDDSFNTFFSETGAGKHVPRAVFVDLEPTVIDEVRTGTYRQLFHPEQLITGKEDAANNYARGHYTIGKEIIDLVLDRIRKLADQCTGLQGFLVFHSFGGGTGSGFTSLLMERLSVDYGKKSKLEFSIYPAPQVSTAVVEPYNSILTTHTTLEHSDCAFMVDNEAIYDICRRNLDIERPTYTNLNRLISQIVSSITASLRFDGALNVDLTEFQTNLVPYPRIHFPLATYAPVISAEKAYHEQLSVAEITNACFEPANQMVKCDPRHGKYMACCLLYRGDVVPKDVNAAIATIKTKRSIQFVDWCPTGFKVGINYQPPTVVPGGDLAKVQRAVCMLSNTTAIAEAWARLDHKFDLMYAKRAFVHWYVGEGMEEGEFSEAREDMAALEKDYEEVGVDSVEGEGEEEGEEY
Chain of bovine brain tubulin (Q6B856 whole entry): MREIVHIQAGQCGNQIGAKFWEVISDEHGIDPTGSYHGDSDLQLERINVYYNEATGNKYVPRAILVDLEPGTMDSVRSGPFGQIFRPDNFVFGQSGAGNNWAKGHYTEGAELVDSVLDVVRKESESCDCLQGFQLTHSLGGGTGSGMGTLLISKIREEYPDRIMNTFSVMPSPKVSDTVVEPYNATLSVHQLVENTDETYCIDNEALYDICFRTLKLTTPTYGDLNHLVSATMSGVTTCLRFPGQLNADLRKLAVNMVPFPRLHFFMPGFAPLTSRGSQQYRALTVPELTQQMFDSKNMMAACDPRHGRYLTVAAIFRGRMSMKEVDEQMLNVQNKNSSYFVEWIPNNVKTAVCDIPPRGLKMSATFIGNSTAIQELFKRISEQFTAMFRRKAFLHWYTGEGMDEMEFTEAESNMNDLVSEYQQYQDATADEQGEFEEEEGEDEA

cyclin B1 = test: Western blot, cyclin B1 in HeLa cells; type: cell-based, human; conditions: 24 and 48 h
Method in brief: as §2

HeLa cells [9] = test: Flow cytometric cell cycle analysis; type: cell-based, human; conditions: 24 h
Method in brief: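 Exponentially growing HeLa cells (5 × 10^5), grown in DMEM with 10% FBS and penicillin/streptomycin, were exposed to 15–250 nM test compound for 24 h, with DMSO ≤0.25%. Cells were fixed in ice-cold 70% ethanol, treated with lysis buffer containing RNase A and 0.1% Triton X-100, and stained with propidium iodide. DNA content was measured by flow cytometry. Results are mean ± SEM of three independent experiments.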

HeLa cells [10] = test: Annexin-V/PI apoptosis assay; type: cell-based, human; conditions: 24 or 48 h, vs control
Method in brief: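 HeLa cells grown in DMEM with 10% FBS, penicillin G and streptomycin, then exposed to test compound (10 mM DMSO stocks; final DMSO ≤0.25%). Phosphatidylserine exposure was read by flow cytometry after annexin-V-FITC labelling per kit instructions, with simultaneous PI staining. Excitation was 488 nm, with emission filters at 525 nm (FITC) and 585 nm (PI).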

caspase-9 = test: Western blot, caspase-9 in HeLa cells; type: cell-based, human; conditions: 24 or 48 h
Method in brief: as §2

HT-29 xenograft = test: In vivo antitumor activity, HT-29 xenograft; design: species or system BALB/c-nu nude mice; conditions: 100 mg/kg intraperitoneally, days 0, 2 and 4; end of observation period (day 24)
Method in brief: as §1

LoVo cells = conditions: read-out: IC50 LoVo; parental line; ref 13c; cited from earlier work
LoVo^Doxo cells = conditions: ref 13c, cited from earlier work
[11] = ratio of IC50 in resistant and nonresistant cell lines

CCCCCOc1ccc(-c2nnnn2-c2cc(OC)c(OC)c(OC)c2)cc1 [4p, 1-(3,4,5-Trimethoxyphenyl)-5-(4-(pentyloxy)phenyl)-1H-tetrazole]
antiproliferative activity [1]: inactive

CC(=O)O[C@H]1C(=O)[C@@]2(C)[C@H]([C@H](OC(=O)c3ccccc3)[C@]3(O)C[C@H](OC(=O)[C@H](O)[C@@H](NC(=O)c4ccccc4)c4ccccc4)C(C)=C1C3(C)C)[C@]1(OC(C)=O)CO[C@@H]1C[C@@H]2O [paclitaxel]
IC50 (A549 cells [2]): 7.2 ± 0.1 nM
resistance ratio A549-T12/A549 (A549-T12 cells; [11]): 10.4
IC50 (A549-T12 cells; read-out: IC50 A549-T12, paclitaxel resistant line): 75.2 ± 12.5 nM

CC[C@]1(O)C[C@@H]2CN(CCc3c([nH]c4ccccc34)[C@@](C(=O)OC)(c3cc4c(cc3OC)N(C)[C@H]3[C@@](O)(C(=O)OC)[C@H](OC(C)=O)[C@]5(CC)C=CCN6CC[C@]43[C@@H]65)C2)C1 [vinblastine]
IC50 (CEM cells): 4.1 ± 0.2 nM
resistance ratio CEMVbl100/CEM (CEM^Vbl100 cells; [11]): 56.1
IC50 (CEM^Vbl100 cells; read-out: IC50 CEMVbl100, vinblastine resistant line): 230 ± 32 nM

COc1ccc(-c2nnnn2-c2cc(OC)c(OC)c(OC)c2)cc1N [1-(3,4,5-trimethoxyphenyl)-5-(4-methoxy,3-aminophenyl)-1H-tetrazole]
IC50 [3]: 7.2 nM

CCOc1ccc(-c2ncnn2-c2cc(OC)c(OC)c(OC)c2)cc1 [3a]
IC50 (MCF-7 cells): 50 ± 9 nM
IC50 (HeLa cells [4]): 15 ± 4 nM
IC50 (Jurkat cells): 5 ± 0.2 nM
IC50 (HL-60 cells): 20 ± 3 nM
IC50 (A549 cells [5]): 100 ± 20 nM

CCOc1ccc(-c2nnnn2-c2cc(OC)c(OC)c(OC)c2)cc1 [4l, 1-(3,4,5-Trimethoxyphenyl)-5-(4-ethoxyphenyl)-1H-tetrazole]
ROS production (HeLa cells [6]): induced the production of significant amounts of ROS
body weight change of treated animals [7]: no significant weight changes
Bax expression (Bax): no effect
caspase-3 activation (caspase-3): activation of caspase-3
Bcl-2 expression (Bcl-2): only slightly affected
cells with depolarized mitochondria (HeLa cells [8]): induced a time and concentration-dependent increase in the proportion of cells with depolarized mitochondria
XIAP expression (XIAP): strongly reduced
fold more potent than 5b in tubulin assembly (bovine brain tubulin): 2 fold
cyclin B1 expression (cyclin B1): marked increase in cyclin B1 expression
lowest concentration with a rise in G2/M cells (HeLa cells [9]): 30 nM
annexin-V positive cells (HeLa cells [10]): induced an accumulation of annexin-V positive cells
caspase-9 activation (caspase-9): induced activation of caspase-9

COc1ccc(/C=C\c2cc(OC)c(OC)c(OC)c2)cc1O [compound 1, combretastatin A-4]
IC50 (Jurkat cells): 5 ± 0.6 nM
reduction in tumor growth vs vehicle (HT-29 xenograft): 43.7%

CCOc1ccc(-n2nnnc2-c2cc(OC)c(OC)c(OC)c2)cc1 [5b, 5-(3,4,5-Trimethoxyphenyl)-1-(4-ethoxyphenyl)-1H-tetrazole]
ROS production (HeLa cells [6]): induced the production of significant amounts of ROS
cells with depolarized mitochondria (HeLa cells [8]): induced a time and concentration-dependent increase in the proportion of cells with depolarized mitochondria
lowest concentration with a rise in G2/M cells (HeLa cells [9]): 30 nM
annexin-V positive cells (HeLa cells [10]): induced an accumulation of annexin-V positive cells

CCCCOc1ccc(-c2nnnn2-c2cc(OC)c(OC)c(OC)c2)cc1 [4o, 5-(4-Butoxyphenyl)-1-(3,4,5-trimethoxyphenyl)-1H-tetrazole]
antiproliferative activity [1]: inactive

COc1cccc2c1C(=O)c1c(O)c3c(c(O)c1C2=O)C[C@@](O)(C(=O)CO)C[C@@H]3O[C@H]1C[C@H](N)[C@H](O)[C@H](C)O1 [doxorubicin]
IC50 (LoVo cells): 120 ± 30 nM
resistance ratio LoVoDoxo/LoVo (LoVo^Doxo cells; [11]): 109.6
IC50 (LoVo^Doxo cells; read-out: IC50 LoVoDoxo, doxorubicin resistant line): 13200 ± 210 nM
